RORa activator = activates the human nuclear receptor RORA; activation, % at 10 µM; CHO-K1 Gal4-RORA LBD luciferase reporter, luminescence; percent increase over mock-subtracted basal signal; 65,000 compounds, 1.5% hits; AID 560;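 active means activation above the mean of all tested compounds plus 3 SD, cut at about 49% in these data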;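 further: 0% = DMSO-treated RORA cells and 100% = added signal equal to DMSO minus mock-transfected cells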
Target sequence (P35398 whole entry, looked up, the tested form may be a part): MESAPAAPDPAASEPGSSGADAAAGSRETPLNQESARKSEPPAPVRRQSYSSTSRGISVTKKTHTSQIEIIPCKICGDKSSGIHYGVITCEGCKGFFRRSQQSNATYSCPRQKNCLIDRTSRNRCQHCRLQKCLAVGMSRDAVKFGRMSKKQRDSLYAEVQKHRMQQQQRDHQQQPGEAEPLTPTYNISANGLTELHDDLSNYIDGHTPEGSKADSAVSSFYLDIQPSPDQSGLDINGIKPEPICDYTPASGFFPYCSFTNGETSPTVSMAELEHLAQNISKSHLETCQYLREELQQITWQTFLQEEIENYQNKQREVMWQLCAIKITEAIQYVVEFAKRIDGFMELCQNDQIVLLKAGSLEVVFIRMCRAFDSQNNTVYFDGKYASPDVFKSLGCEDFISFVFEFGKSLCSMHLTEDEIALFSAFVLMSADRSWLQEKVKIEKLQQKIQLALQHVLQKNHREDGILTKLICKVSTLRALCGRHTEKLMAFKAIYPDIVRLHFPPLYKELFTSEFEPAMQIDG
SF1 activator = SF-1 (human) activation. Q13285. CHO-K1 Gal4-SF-1 LBD luciferase reporter; % increase over DMSO SF-1-specific signal. AID 522. 65,000 compounds, 1.9% hits. activation, % at 10 µM;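 active means activation above the mean activation of all tested compounds plus 3 SD, cut at about 50% in these data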
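Test system: CHO-K1 cells co-transfected with Gal4 DBD–human SF-1 LBD, 5xGal4 luciferase reporter. Quantity: 4,000 cells per well. Compound: 10 µM only. Incubation: compound added 1 h post-seeding, 20 h exposure at 37 °C, 5% CO2. Detection: SteadyLite luciferase luminescence. Replication: one test per compound.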
M1 ag = agonists of M1 muscarinic receptor; 64,000 compounds, 3% hits; AID 626; B-score at 10 µM; CHO-M1 cells, Fluo-4 calcium fluorescence, agonist mode; active compounds read high;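 active means fluorescence rise, raw or as B-score row- and column-corrected plate score, outside the 99.7% band of its plate's samples, either direction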
HePTP inhibitor = human HePTP phosphatase inhibition; 110,000 compounds, 0.64% hits; inhibition, % at 20 µM; recombinant HePTP phosphatase activity, OD absorbance; in the data active means inhibition above about 50%; inconclusive means no clear call, values can overlap the other calls;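 further: plate controls were vehicle for no effect and reference inhibitor for full effect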
D1 mod = allosterically modulates the human D1 dopamine receptor; HEK293 D1, CRE-luciferase, dopamine EC30 potentiation; actives deviate in either direction; P21728; B-score at 10 µM; 58,000 compounds, 5.9% hits;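 active means luminescence count or its row- and column-corrected plate score outside the 99.7% band of the plate's sample wells, on either side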
M1 antag = blocks the rat M1 muscarinic receptor response to acetylcholine. P08482. CHO-M1 cells, Fluo-4 calcium, ACh EC80 antagonist mode; active compounds read low. B-score at 10 µM. 64,000 compounds, 3.4% hits;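 active means calcium fluorescence response, raw or row-and-column corrected B-score, differing from the plate sample mean either way at a set confidence level, mostly lower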
M1 agonist conf = rat M1 muscarinic agonism, confirmation; shares compounds with M1 ag; CHO-M1 cells, Fluo-4 calcium fluorescence, agonist mode; actives lie on both sides; 1,700 compounds, 19% hits; fluorescence change (max-min) at 10 µM;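 active means fluorescence change differs from the solvent-only DMSO control mean at a set confidence level in both duplicate runs; inconclusive means differs from solvent-only control mean in just one of two runs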;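 further: an EC20 dose of acetylcholine follows compound addition during the same imaging run; raw fluorescence intensity difference in instrument units with no normalization to controls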
M4 ag counter = counter-screen for M1 agonists: activity at rat M4 receptor. shares compounds with M1 ag. CHO M4/Gqi5 cells, Fluo-4 calcium fluorescence, agonist mode; actives lie on both sides. fluorescence change (max-min) at 10 µM. 1,700 compounds, 9% hits. AID 1741;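 active means fluorescence change differing from the plate's solvent-only control wells at 99.7% confidence in both duplicates, whether higher or lower; inconclusive means differs from solvent controls in only one of two duplicates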
Active calls of the source: *; ? = inconclusive; nt = not tested or not shown. This is a sample that favours compounds with a hit; in the whole collection about 8.2% have one here.

SMILES | RORa activator | SF1 activator | M1 ag | HePTP inhibitor | D1 mod | M1 antag | others
COc1ccc(CN2C(=O)CC(=O)NC2=O)cc1 | 1 | -11 | 1.3 | 7 | nt | 0.38
CCN1CCN(C(=O)COc2cc(=O)n(CC)c3ccccc23)CC1 | -8 | 0 | 0.67 | 6 | 0.61 | 0.16
CCOC(=O)C1=C(N)Oc2c(c(=O)oc3ccccc23)C12C(=O)N(C)c1ccccc12 (stereo not given) | -11 | -6 | -1.5 | 0 | -0.85 | 0.037
COc1ccccc1OCCCn1cc(C(=O)c2ccco2)c2ccccc21 | 65* | 52* | 2.2 | 4 | -0.78 | -0.083
Clc1ccc(OCCCn2ccnc2)cc1 | nt | nt | nt | -13 | nt | nt
COc1ccc(P2(=O)Nc3ccccc3N2)cc1 | -20 | -6 | 8.4* | 4 | nt | -0.3 | M1 agonist conf=154*;M4 ag counter=163*
CN1CCC(N2CC3CC(C2)c2cccc(=O)n2C3)CC1 (stereo not given) | 7 | -2 | -1.1 | 7 | 1.1 | -0.34
O/N=C/c1c[nH]c2ccccc12 | -11 | -2 | 0.051 | 0 | 0.065 | -0.91
C=CCN(CC=C)Cc1c[nH]c2ccccc12 | -14 | -16 | -1.1 | 14 | -5.6* | 0.22
O=C(Cn1cc(C(=O)c2ccccc2)c2ccccc21)NCc1ccco1 | 22 | 24 | 0.34 | -6 | -0.35 | -0.11
Cc1ccc2c(c1)[C@@H]1CN(C)CC[C@@H]1N2C(=O)Nc1cccc(C(F)(F)F)c1 | -23 | 7 | 0.57 | -6 | -4.8* | 0.92
Cc1c(C(=O)N2CCC3(CC2)OCCO3)sc2ncnc(N3CCN(c4ccccn4)CC3)c12 | 6 | 21 | 5 | 8 | -6.7* | -0.9
COc1cccc(C(c2c(O)c3ccccc3oc2=O)c2c(O)c3ccccc3oc2=O)c1 | nt | nt | nt | 4 | nt | nt
COc1cccc(CNCCc2ccccc2F)c1OC | nt | nt | nt | -6 | nt | nt
COc1ccc(-n2c(-c3cccnc3)nc3ccccc3c2=O)cc1 | nt | nt | nt | 4 | nt | nt
CC(C)CC12CN3CCN(CC(C3)C1O)C2 (stereo not given) | -17 | -11 | 1.1 | 2 | -0.026 | 1.4*
CCOC(=O)[C@]1(C#N)[C@@H]2C=CC(C(C)=O)=CN2[C@@H](C(N)=O)[C@@H]1c1ccsc1 | -5 | -10 | 26* | -1 | nt | -0.2
CCCc1[nH]nc2c1C1(C(=O)N(CC(N)=O)c3ccccc31)C(C(=O)OC)=C(N)O2 (stereo not given) | 2 | 6 | 1.8 | -4 | 0.014 | 2.3*
Cc1cc(N2C(=O)C3CCCN3C2c2ccccc2)no1 (stereo not given) | -4 | 4 | 0.58 | 2 | 0.27 | 0.17
O=C1NC(=S)N(c2cccc(Br)c2)C(=O)/C1=C/c1cccs1 | nt | nt | nt | 5 | nt | nt
CN1C(=O)NC(=O)/C(=C/c2ccc(Br)o2)C1=O | nt | nt | nt | 76* | nt | nt
Fc1ccc2c(c1)nnn2C1CCN(Cc2nnnn2CCc2ccccc2)CC1 | 15 | 4 | -0.61 | 6 | -1.5 | -0.0005
O=C(C1CC(c2ccc(Cl)c(Cl)c2)=NO1)N1CCC2(CC1)OCCO2 (stereo not given) | 73* | 30 | 0.0069 | 6 | -0.045 | -2
COc1cc(/C=C\c2nc3ccccc3c(=O)n2-c2ccc(O)cc2)ccc1O | nt | nt | nt | 9 | nt | nt
CCOc1ccc(N2C(=O)/C(=C/c3ccc(Br)o3)C(=O)NC2=S)cc1 | nt | nt | nt | 101* | nt | nt
SMILES | RORa activator | SF1 activator | M1 ag | HePTP inhibitor | D1 mod | M1 antag | others
Nc1ccccc1N=Cc1c(O)n(CCC2=CCCCC2)c(=O)[nH]c1=O | 44 | 78* | -0.012 | 2 | 0.55 | -0.27
CCOC(=O)c1ccc(NC(=O)c2c(O)[nH]c(=O)[nH]c2=O)cc1 | 12 | 7 | 86* | 7 | 0.73 | 0.27
O=c1[nH]c(=S)n(-c2ccccc2F)c(O)c1C=C1C=CC=N1 | nt | nt | nt | 103* | nt | nt
COC(=O)c1ccccc1OP1(=O)COc2ccccc2OC1 | 9 | -7 | -1.3 | 6 | nt | 0.01
Cc1ccc2c(c1)C1CN(C)CCC1N2C(=O)c1ccc(Br)o1 (stereo not given) | -16 | 5 | -1.7 | -4 | -3.1* | -0.087
C=CCn1c(O)c(C(C)=Nc2ccc(NC(C)=O)cc2)c(=O)[nH]c1=O | -6 | -4 | 0.21 | 3 | -0.053 | 0.67
COc1ccc(CCNCc2ccccn2)cc1 | nt | nt | nt | 6 | nt | nt
CCS(=O)(=O)N1CCCC(C(=O)N2CCC3(CC2)OCCO3)C1 (stereo not given) | -17 | -7 | 0.074 | 5 | -1.4 | 0.21
CN1C(=O)C(Cc2cccs2)C(=O)N(C)C1=O | -20 | 2 | -0.33 | -7 | -0.26 | 0.15
CN(C)c1ccc(/C=N/NC(=O)C(=O)NN/C(N)=N\[N+](=O)[O-])cc1 | nt | nt | nt | -19 | nt | nt
O=C(c1sc2ccccc2c1Cl)N1CCC2(CC1)OCCO2 | 2 | 5 | -0.56 | 5 | -0.33 | 0.084
Fc1ccc2c(c1)nnn2C1CCN(Cc2ccccc2)CC1 | -17 | -11 | -0.68 | 6 | -4.4* | -1
COc1cccc(C2=NOC(C(=O)N3CCC4(CC3)OCCO4)C2)c1 (stereo not given) | 26 | 56* | 0.36 | 7 | -0.28 | -0.041
O=C1NC(=O)N(c2cccc(Br)c2)C(=O)/C1=C/c1ccco1 | nt | nt | nt | 102* | nt | nt
CCn1nc(-c2ccccc2)nc2c(=O)n(C)c(=O)nc1-2 | -93 | -95 | 25* | ? | -8.7* | -0.41 | M1 agonist conf=187*;M4 ag counter=?
O=c1cccc2n1CC1CC2CN(c2ncnc3c2cnn3-c2ccc(Cl)cc2)C1 (stereo not given) | -10 | 6 | -3.6* | -4 | 0.37 | 0.25
Cc1ccc2c(c1)C1CN(C)CCC1N2S(=O)(=O)c1ccccc1 (stereo not given) | 6 | -21 | -0.71 | -3 | nt | -0.8
Clc1cccc(CNCCc2c[nH]c3ccccc23)c1 | nt | nt | nt | 4 | nt | nt
c1ccc2c(CCNC3=NCCC3)c[nH]c2c1 | -26 | -7 | 0.69 | 11 | -2.7* | 0.63
CCOc1ccc(N2C(=O)/C(=C/c3ccc(C)o3)C(=O)NC2=S)cc1 | nt | nt | nt | 24 | nt | nt
O=C1NCN(c2ccccc2)C12CCNCC2 | -9 | -6 | 0.94 | 10 | 0.065 | -0.3
CCCSP1(=S)NCCCO1 (stereo not given) | -17 | -9 | -0.82 | 2 | nt | 0.18
Cc1ccc(C(=O)C2CN3CCC2CC3)cc1 (stereo not given) | -6 | -10 | 12* | 8 | -1.4 | -2.5 | M1 agonist conf=-18;M4 ag counter=?
C[C@H]1CCC[C@H](O)CCCCCc2cc(O)cc(O)c2C(=O)O1 | 9 | 6 | -0.13 | 4 | 0.011 | 2.4*
O=C(CF)NC(=C(Cl)Cl)P(=O)(c1ccccc1)c1ccccc1 | nt | nt | nt | 103* | nt | nt

Bioassay records as filed in PubChem BioAssay.
